Assay results reported in paper PMC6400523 (The Journal of General Physiology, 2019).

Assays:
rat ASCT2 = target: T1, rat ASCT2 (Rattus norvegicus, UniProt D3ZJ25); type: cell-based; settings: for Behaviour in anion current assay (inhibitor / substrate): rASCT2, direction of induced current
T1 sequence (D3ZJ25 1-555): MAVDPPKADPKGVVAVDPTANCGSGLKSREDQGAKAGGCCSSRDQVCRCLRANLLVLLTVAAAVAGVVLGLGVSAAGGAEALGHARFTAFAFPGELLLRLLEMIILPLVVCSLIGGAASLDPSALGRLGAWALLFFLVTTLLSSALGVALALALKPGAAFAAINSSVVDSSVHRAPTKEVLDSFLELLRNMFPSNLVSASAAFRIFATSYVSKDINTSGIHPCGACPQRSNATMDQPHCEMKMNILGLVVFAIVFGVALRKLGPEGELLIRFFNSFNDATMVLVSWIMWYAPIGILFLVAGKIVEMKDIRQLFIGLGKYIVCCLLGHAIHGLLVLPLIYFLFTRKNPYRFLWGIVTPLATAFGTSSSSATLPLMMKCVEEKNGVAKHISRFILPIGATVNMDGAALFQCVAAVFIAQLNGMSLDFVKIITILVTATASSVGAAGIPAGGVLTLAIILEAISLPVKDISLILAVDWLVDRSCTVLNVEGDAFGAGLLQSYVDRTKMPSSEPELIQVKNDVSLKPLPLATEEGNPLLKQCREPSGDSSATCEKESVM
Summary of the method: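 HEK293 cells cotransfected with rASCT2 and YFP cDNA; whole-cell recording 24–30 h later at 0 mV. External 140 mM NaCl, 2 mM MgCl2, 2 mM CaCl2, 10 mM HEPES pH 7.40; NaSCN pipette solution with 10 mM alanine. 1 mM L-alanine control; outward current = leak inhibition. Ki from Michaelis–Menten-like fit, including varied alanine; Imax from 1 mM response and Km. ≥4 repeats.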

hASCT2 = target: T2, hASCT2 (Homo sapiens, UniProt Q15758); test: Current recording in HEK293 cells expressing human ASCT2; type: cell-based
T2 sequence (Q15758 1-541): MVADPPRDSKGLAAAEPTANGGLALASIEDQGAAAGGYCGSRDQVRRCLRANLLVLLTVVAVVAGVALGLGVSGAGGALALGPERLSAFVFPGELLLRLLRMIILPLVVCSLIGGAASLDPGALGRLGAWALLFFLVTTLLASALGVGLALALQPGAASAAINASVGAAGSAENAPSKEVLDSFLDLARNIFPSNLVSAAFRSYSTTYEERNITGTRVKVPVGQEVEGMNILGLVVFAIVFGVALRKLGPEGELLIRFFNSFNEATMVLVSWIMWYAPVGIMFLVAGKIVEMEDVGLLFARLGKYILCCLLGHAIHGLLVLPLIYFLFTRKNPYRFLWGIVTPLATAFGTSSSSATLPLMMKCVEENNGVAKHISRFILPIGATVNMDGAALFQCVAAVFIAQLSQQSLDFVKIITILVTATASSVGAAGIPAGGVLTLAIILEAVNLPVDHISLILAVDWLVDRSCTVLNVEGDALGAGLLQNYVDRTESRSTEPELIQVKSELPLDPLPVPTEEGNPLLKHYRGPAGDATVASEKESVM

Compound: 4-fluorobenzene sulfonamide [Compound 9b]
- Imax, maximum current at saturating concentration (rat ASCT2; rASCT2, compared with current induced by 1 mM alanine): highest outward current

Compound: NC[C@H](N)C(=O)O [Compound 1, L-2,3-diaminopropionic acid]
- Behaviour in anion current assay (inhibitor / substrate) (rat ASCT2): properties of a transported substrate

Compound: CS(N)(=O)=O [Compound 2b, methanesulfonamide]
- Behaviour in anion current assay (inhibitor / substrate) (rat ASCT2): borderline substrate-like properties

Compound: C[C@H](N)C(=O)O [alanine, L-alanine]
- Current for saturating alanine in hASCT2 (hASCT2): < 20 pA
